From ChEMBL document CHEMBL1123400, “Synthesis and biological activity of certain nucleoside and nucleotide derivatives of pyrazofurin” (1986)

Experiments:
Human respirovirus 3 = test: In vitro antiviral activity against parainfluenza type 3 virus in Vero cells.; type: functional; settings: Human respirovirus 3, Vero; read-out: ED50 (the source's name)
Summary of the method: (§1)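 Confluent Vero monolayers (4 × 10^4 cells/well, grown 24 h at 37 °C in EMEM with 10% newborn bovine serum) were infected with virus: HSV-2 at 100, measles at 100, para-3 at 60 TCID50/well. After 30 min adsorption at 37 °C, compound was added in seven 0.5-log steps, final 5 × 10^-6 to 5 × 10^-3 M (active ones 5 × 10^-7 to 5 × 10^-4 M), duplicate wells.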

Vero = test: Maximum tolerated concentration against Vero cells.; type: functional, Chlorocebus sabaeus
Summary of the method: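 Single uninfected confluent Vero monolayer wells were exposed alongside the antiviral wells, final 5 × 10^-6 to 5 × 10^-3 M, for 72 h at 37 °C, 5% CO2. Cytotoxicity was any microscopically visible change in morphology or monolayer density (lysis, rounding, detachment). MTC is the […].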

Vaccinia virus = test: In vitro antiviral activity against vaccinia virus in Vero cells.; type: functional; settings: Orthopoxvirus vaccinia, read-out: ED50 (the source's name)
Measles morbillivirus = test: In vitro antiviral activity against measles virus in Vero cells; type: functional; settings: read-out: ED50 (the source's name); summary of the method: as §1
Human alphaherpesvirus 2 = test: In vitro antiviral activity against herpes simplex virus type 2 (HSV-2) in Vero cells.; type: functional; settings: Human alphaherpesvirus 2, Vero; read-out: ED50 (the source's name); summary of the method: as §1
L1210 [1] = test: In vitro inhibitory effect on growth of L1210 leukemia cells; type: functional; settings: Mus musculus, read-out: ID50 (the source's name)
Summary of the method: (§2)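 Suspension cells in RPMI-1640 with 10% FBS and 20 mM Hepes were seeded at 1 × 10^5 cells/mL. Filter-sterilized compound was added in duplicate at log concentrations 1 × 10^-10 to 1 × 10^-4 M. After 48 h at 37 °C, cells were Coulter-counted. ID50 is 50% growth inhibition versus untreated controls, averaged over two to three determinations.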

P388 [2] = test: In vitro inhibitory effect on growth of P388 leukemia cells; type: functional; settings: Mus musculus, read-out: ID50 (the source's name); summary of the method: as §2
[3] = test system: Lewis lung carcinoma cell line; test: In vitro inhibitory effect on growth of lewis lung carcinoma cells; type: functional; settings: Mus musculus, read-out: ID50 (the source's name)
Summary of the method: (§3)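 Monolayers were seeded at 2.5 × 10^4 cells/well and grown 24 h at 37 °C, 5% CO2. Lewis lung cells were kept in RPMI-1640 with 5% fetal calf serum; B16 cells in MEM with 10% FCS, nonessential amino acids, 1 mM pyruvate and vitamins. Medium was replaced with compound at log concentrations 1 × 10^-10 to 1 × 10^-4 M. After 72 h, cells were PBS-washed, trypsinized and Coulter-counted. ID50 is 50% growth inhibition versus controls, averaged over two to three determinations.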

B16 = test: In vitro inhibitory effect on growth of B16 melanoma cells; type: functional; settings: Mus musculus, read-out: ID50 (the source's name); summary of the method: as §3
P388 [4] = test: In vitro inhibitory effect on growth of P388 leukemia cell; type: functional; settings: Mus musculus, read-out: ID50 (the source's name); summary of the method: as §2
L1210 [5] = test: In vitro inhibitory effect on growth of L1210 leukemia cells.; type: functional; settings: Mus musculus, read-out: ID50 (the source's name); summary of the method: as §2
P388 [6] = test: In vitro inhibitory effect on growth of P388 leukemia cells.; type: functional; settings: Mus musculus, read-out: ID50 (the source's name); summary of the method: as §2
[7] = test system: Lewis lung carcinoma cell line; test: In vitro inhibitory effect on growth of lewis lung carcinoma cells.; type: functional; settings: Mus musculus, read-out: ID50 (the source's name); summary of the method: as §3
[8] = In vitro inhibitory effect on growth of […] cells.; type: functional; settings: Mus musculus; read-out: ID50 (the source's name); summary of the method: as §3

Structure (SMILES) | EC50 (Human respirovirus 3) [µM] | MTC (Vero) [mM] | EC50 (Vaccinia virus) [µM] | EC50 (Measles morbillivirus) [µM] | EC50 (Human alphaherpesvirus 2) [µM] | IC50 (L1210 [1]) [µM] | IC50 (P388 [2]) [µM] | IC50 [3] [µM] | IC50 (B16) [µM] | IC50 (P388 [4]) [µM] | IC50 (L1210 [5]) [µM] | IC50 (P388 [6]) [µM] | IC50 [7] [µM] | IC50 [8] [µM]
NC(=S)c1[nH]nc([C@@H]2O[C@H](CO)[C@@H](O)[C@H]2O)c1OCc1ccccc1 | > 5000 | >5 | 2100 | 500 | 2800 | > 100 | > 100 | > 100 | > 100 |  |  |  |  | 
NC(=O)c1[nH]nc([C@@H]2O[C@H](COP(=O)([O-])[O-])[C@@H](O)[C@H]2O)c1OCc1ccccc1.[Na+].[Na+] | > 5000 | >5 | > 5000 | > 5000 | > 5000 | 130 | 94 |  |  |  |  |  |  | 
COc1c([C@@H]2O[C@H](CO)[C@@H](O)[C@H]2O)n[nH]c1C(N)=O | > 5000 | >5 | 2800 | > 5000 | > 5000 | 29 | 40 |  |  |  |  |  |  | 
NC(=O)c1[nH]nc(C2OC3COP(=O)(O)O[C@@H]3[C@@H]2O)c1O (some centres not stated) | 500 | >5 | 250 | > 5000 | 130 | 2.5 | 4.4 | 1.7 | 6.3 |  |  |  |  | 
NC(=O)c1[nH]nc(C2O[C@H](COP(=O)(O)O)[C@H](O)[C@@H]2O)c1O (some centres not stated) | 6.3 | >5 | 4 | 20 | 23 | 0.0027 | 0.001 | 0.005 | 0.24 |  |  |  |  | 
N/C(=N/O)c1[nH]nc([C@@H]2O[C@H](CO)[C@@H](O)[C@H]2O)c1OCc1ccccc1 | > 5000 | >5 | > 5000 | > 5000 | > 5000 | > 100 | > 100 |  |  |  |  |  |  | 
NC(=O)C1NN=C([C@@H]2O[C@H](CO)[C@@H](O)[C@H]2O)C1=O (some centres not stated) | 3 | 1.6 | 2.8 | 9.6 | 20 | 0.0032 | 0.0033 | 0.0018 | 0.063 |  |  |  |  | 
NC(=O)c1[nH]nc([C@@H]2O[C@H](CO)[C@@H](O)[C@H]2O)c1OCc1ccccc1 | > 5000 | >5 | > 5000 | 1300 | > 5000 | 75 | 62 |  |  |  |  |  |  | 
COP(=O)(OC)OC[C@H]1O[C@@H](C2=NNC(C(N)=O)C2=O)[C@H](O)[C@@H]1O (some centres not stated) | 1000 | >5 | 280 | 1400 | > 5000 | 0.0058 | 0.012 | 0.01 | 2.3 |  |  |  |  | 
COc1c([C@@H]2O[C@H](CO)[C@@H](O)[C@H]2O)nn(C)c1C(N)=O | > 5000 | 5 | 5000 | > 5000 | 3200 | > 100 |  |  |  | > 100 |  |  |  | 
CN1N=C([C@@H]2O[C@H](CO)[C@@H](O)[C@H]2O)C(=O)C1C(N)=O (some centres not stated) | > 5000 | >5 | 1600 | > 5000 | > 5000 | 15 | 17 |  |  |  |  |  |  | 
N#CC1NN=C([C@@H]2O[C@H](CO)[C@@H](O)[C@H]2O)C1=O (some centres not stated) | > 5000 | >5 | 5000 | 5000 | > 5000 | 13 | 45 | 28 | 72 |  |  |  |  | 
CCOP(=O)(O)OC[C@H]1O[C@@H](C2=NNC(C(N)=O)C2=O)[C@H](O)[C@@H]1O (some centres not stated) | 80 | >5 | 26 | 97 | 590 | 0.0039 | 0.0032 | 0.0007 | 0.23 |  |  |  |  | 
NC(=O)c1[nH]nc(C2O[C@@H](COP(=O)(O)OP(=O)(O)OC[C@H]3OC(n4cnc5c(N)ncnc54)[C@H](O)[C@@H]3O)[C@H](O)[C@@H]2O)c1O (some centres not stated) | 5 | 5 | 9 | 16 | 10 |  |  |  |  |  | 0.004 | 0.0088 | 0.0048 | 0.6
N=C(N)C1NN=C([C@@H]2O[C@H](CO)[C@@H](O)[C@H]2O)C1=O (some centres not stated) |  | >5 | > 5000 | 5000 | 3100 | 79 | > 100 | 89 | > 100 |  |  |  |  | 
NC(=O)c1ncn([C@@H]2O[C@H](CO)[C@@H](O)[C@H]2O)n1 [RIBAVIRIN] | 160 | >5 | 90 | 99 | 190 |  |  |  |  |  |  |  |  | 
